pEC50: −log10 of the molar value. The source made the active and inactive calls. The rule behind the calls is not given here.
Experiments:
Rattus norvegicus [1] = assay: Toxicity in 6-OHDA induced parkinsonian motor deficit Sprague-Dawley rat model assessed as induction of dyskinesia at 20 mg/kg, ip; assay type: organism-based; conditions: in vivo
Rattus norvegicus [2] = assay: Toxicity in 6-OHDA induced parkinsonian motor deficit Sprague-Dawley rat model assessed as induction of overacting rearing behavior at 20 mg/kg, ip; assay type: organism-based; conditions: in vivo
Rattus norvegicus [3] = species: Rattus norvegicus; assay: Protection against 6-OHDA induced parkinsonian motor deficit in Sprague-Dawley rat after 28 days post surgery; assay type: functional
[4] = Tmax in Sprague-Dawley rat plasma at 10 mg/kg, po administered as single dose by LC-MS/MS analysis; assay type: ADME, organism-based
In short: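 Single-dose plasma PK after ip (10 or 30 mg/kg) or oral (10 mg/kg) dosing in rats, and oral 10 mg/kg dosing in mice. […] Values are mean ±SEM of 3 rats or 2 mice.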

Homo sapiens [5] = species: Homo sapiens; assay: Selectivity ratio of compound effect for positive allosteric modulation of recombinant human mGlu4 receptor to compound effect for agonist activity at human mGlu7 receptor
Rattus norvegicus [6] = species: Rattus norvegicus; assay: Activity at kainate glutamate receptor in rat cerebral cortex at 10 uM
In short: (§1)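 Inhibition of orthosteric ligand binding to NMDA, AMPA and kainate receptors on rat cerebral cortex membranes, tested up to 10 μM.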

Homo sapiens [7] = species: Homo sapiens; assay: Selectivity ratio of compound effect for positive allosteric modulation of recombinant human mGlu4 receptor to compound effect for agonist activity at human mGlu8 receptor
Homo sapiens [8] = species: Homo sapiens; assay: Selectivity ratio of compound effect for positive allosteric modulation of recombinant human mGlu4 receptor to compound effect for activity at human mGlu6 receptor
[9] = Ratio of drug level in Sprague-Dawley rat brain to plasma at 1 mg/kg, iv after 1 hr post dose administered as single dose by LC-MS/MS analysis; assay type: ADME, organism-based; conditions: read-out: BPR
In short: (§2)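 Single iv dose, 1 mg/kg in rat or 2 mg/kg in mouse; plasma PK parameters derived; brain/plasma ratio taken at 1 h postdose (rat) or 30 min postdose (mouse). Mean of 3 rats; 2 mice for mouse Cmax and brain/plasma.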

[10] = Drug uptake in Sprague-Dawley rat brain at 10 mg/kg, po after 30 mins post dose administered as single dose by LC-MS/MS analysis; assay type: ADME, organism-based; conditions: read-out: Drug uptake
In short: (§3)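 Rats given a single oral dose of 10 mg/kg. The first plasma sample was taken at 15 min, and sampling continued to 24 h postdose. Brain was sampled at 30 min. Values are the mean (±SEM) of 3 rats.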

[11] = Plasma clearance in Sprague-Dawley rat at 1 mg/kg, iv administered as single dose by LC-MS/MS analysis; assay type: ADME, organism-based; in short: as §2
[12] = Activity at COMT (unknown origin) up to 10 uM; assay type: ADME; conditions: human
[13] = target: Amine oxidase [flavin-containing] B (Homo sapiens, UniProt P27338); assay: Activity at MAO-B (unknown origin) up to 10 uM; assay type: ADME
Amine oxidase [flavin-containing] B, sequence (P27338 whole entry): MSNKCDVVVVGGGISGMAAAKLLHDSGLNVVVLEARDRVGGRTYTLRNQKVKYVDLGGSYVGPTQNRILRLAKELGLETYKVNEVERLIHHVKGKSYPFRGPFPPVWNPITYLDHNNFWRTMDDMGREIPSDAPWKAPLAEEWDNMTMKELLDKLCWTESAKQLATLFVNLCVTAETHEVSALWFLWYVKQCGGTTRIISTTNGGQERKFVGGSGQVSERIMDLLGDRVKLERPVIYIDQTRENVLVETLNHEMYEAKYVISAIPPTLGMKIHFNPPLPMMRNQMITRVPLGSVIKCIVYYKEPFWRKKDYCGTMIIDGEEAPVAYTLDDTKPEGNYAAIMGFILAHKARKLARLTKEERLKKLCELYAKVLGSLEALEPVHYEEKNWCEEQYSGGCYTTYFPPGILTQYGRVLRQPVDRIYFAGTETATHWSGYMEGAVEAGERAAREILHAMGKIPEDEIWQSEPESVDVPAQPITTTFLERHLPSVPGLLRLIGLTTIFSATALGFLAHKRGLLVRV

[14] = Volume of distribution in Sprague-Dawley rat at 1 mg/kg, iv administered as single dose by LC-MS/MS analysis; assay type: ADME, organism-based; conditions: in vivo
In short: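 Single intravenous dose: rats 1 mg/kg, mice 2 mg/kg. Plasma concentration–time data yielded Cmax, t1/2, AUC0−∞, plasma clearance and volume of distribution. Values are mean ±SEM of 3 animals.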

[15] = Half life in Sprague-Dawley rat at 1 mg/kg, iv administered as single dose by LC-MS/MS analysis; assay type: ADME, organism-based; conditions: in vivo; in short: as §2
[16] = target: T1, Metabotropic glutamate receptor 4 (Homo sapiens, UniProt Q14833); assay: Positive allosteric modulation of recombinant human mGlu4 receptor expressed in HEK293 cells co-expressing Gi/Gq assessed as increase in glutamate-induced calcium flux preincubated for 10 mins followed by glutamate addition measured for 3 mins by Fluo4-AM dye based fluorescence assay; assay type: functional, cell-based; conditions: read-out: EC50
T1 sequence (Q14833 whole entry): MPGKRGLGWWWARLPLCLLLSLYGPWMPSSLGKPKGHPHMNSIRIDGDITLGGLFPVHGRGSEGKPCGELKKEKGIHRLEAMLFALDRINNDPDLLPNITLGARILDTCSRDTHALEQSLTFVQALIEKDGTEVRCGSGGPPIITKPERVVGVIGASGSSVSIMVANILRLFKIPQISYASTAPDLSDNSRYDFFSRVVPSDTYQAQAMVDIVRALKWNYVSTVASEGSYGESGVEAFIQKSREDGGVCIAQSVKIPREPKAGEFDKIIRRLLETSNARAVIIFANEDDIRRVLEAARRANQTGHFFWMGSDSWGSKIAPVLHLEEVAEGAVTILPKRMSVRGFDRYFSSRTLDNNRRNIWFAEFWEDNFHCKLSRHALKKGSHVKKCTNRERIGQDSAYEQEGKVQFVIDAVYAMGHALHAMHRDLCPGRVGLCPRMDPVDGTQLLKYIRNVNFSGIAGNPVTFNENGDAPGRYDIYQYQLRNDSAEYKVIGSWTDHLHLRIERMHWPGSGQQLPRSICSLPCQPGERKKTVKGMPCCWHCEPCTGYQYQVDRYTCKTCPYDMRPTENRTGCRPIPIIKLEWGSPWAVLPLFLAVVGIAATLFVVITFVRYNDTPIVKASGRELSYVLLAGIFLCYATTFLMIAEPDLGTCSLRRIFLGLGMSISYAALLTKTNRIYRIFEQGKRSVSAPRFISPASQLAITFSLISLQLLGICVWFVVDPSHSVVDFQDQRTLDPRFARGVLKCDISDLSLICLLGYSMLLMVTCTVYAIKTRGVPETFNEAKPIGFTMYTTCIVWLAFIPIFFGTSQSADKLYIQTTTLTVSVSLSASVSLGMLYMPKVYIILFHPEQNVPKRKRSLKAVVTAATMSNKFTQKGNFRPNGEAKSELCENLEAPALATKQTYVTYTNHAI

[17] = target: Amine oxidase [flavin-containing] A (Homo sapiens, UniProt P21397); assay: Activity at MAO-A (unknown origin) up to 10 uM; assay type: ADME
Amine oxidase [flavin-containing] A, sequence (P21397 whole entry): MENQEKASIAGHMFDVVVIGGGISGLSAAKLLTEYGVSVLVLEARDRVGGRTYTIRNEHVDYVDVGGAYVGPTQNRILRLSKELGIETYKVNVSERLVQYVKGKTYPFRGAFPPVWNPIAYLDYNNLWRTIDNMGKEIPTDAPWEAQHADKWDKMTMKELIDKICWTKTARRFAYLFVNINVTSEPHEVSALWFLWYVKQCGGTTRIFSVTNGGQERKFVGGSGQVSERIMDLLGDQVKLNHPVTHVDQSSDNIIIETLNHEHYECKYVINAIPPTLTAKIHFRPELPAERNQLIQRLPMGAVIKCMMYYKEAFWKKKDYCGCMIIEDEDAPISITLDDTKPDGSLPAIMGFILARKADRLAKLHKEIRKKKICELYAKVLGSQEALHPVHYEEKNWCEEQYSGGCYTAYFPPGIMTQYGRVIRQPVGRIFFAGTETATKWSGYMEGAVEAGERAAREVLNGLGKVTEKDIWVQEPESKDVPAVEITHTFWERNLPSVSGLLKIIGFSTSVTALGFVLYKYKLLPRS

[18] = AUC (0 to infinity) in Sprague-Dawley rat plasma at 10 mg/kg, po administered as single dose by LC-MS/MS analysis; assay type: ADME, organism-based; design: dose 10 mg/kg, time infinity, route oral; in short: as §3
[19] = target: T1, Metabotropic glutamate receptor 4; assay: Positive allosteric modulation of recombinant human mGlu4 receptor expressed in HEK293 cells co-expressing chimeric G protein assessed as increase in EC20 glutamate-induced […]; assay type: functional, cell-based
[20] = Ratio of AUC (0 to infinity) in Sprague-Dawley rat brain to plasma at 10 mg/kg, po administered as single dose by LC-MS/MS analysis; assay type: ADME, organism-based; conditions: read-out: Ratio AUC
[21] = target: Metabotropic glutamate receptor 4 (Rattus norvegicus, UniProt P31423); assay: Positive allosteric modulation of rat mGlu4 receptor expressed in HEK293 cells co-expressing Gi/Gq assessed as increase in glutamate-induced calcium flux preincubated for 10 mins followed by glutamate addition measured for 3 mins by Fluo4-AM dye based fluorescence assay; assay type: functional, cell-based
Metabotropic glutamate receptor 4 (Rattus norvegicus, UniProt P31423), sequence (P31423 whole entry): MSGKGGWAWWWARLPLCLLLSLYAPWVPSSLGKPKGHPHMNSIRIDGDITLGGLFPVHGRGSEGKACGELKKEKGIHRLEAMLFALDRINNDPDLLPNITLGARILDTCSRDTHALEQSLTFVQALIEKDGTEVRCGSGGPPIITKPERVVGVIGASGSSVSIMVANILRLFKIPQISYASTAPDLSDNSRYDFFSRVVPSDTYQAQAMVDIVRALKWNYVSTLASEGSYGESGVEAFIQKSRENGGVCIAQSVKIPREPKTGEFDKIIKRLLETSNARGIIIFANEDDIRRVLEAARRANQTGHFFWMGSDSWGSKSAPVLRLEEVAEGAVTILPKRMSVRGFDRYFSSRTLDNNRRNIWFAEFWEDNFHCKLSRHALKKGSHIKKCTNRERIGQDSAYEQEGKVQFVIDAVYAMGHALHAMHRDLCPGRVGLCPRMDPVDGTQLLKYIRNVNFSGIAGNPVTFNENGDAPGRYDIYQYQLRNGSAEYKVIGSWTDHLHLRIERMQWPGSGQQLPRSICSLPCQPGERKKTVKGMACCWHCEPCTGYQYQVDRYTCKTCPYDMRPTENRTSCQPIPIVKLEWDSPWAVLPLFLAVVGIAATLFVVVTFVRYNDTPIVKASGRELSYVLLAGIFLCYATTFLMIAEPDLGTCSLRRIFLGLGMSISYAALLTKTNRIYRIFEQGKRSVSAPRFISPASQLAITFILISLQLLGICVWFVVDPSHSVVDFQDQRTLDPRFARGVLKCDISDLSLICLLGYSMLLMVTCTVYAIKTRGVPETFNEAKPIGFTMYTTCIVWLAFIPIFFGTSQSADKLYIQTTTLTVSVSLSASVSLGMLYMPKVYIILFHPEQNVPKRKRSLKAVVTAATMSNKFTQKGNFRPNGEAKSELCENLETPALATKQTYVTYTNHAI

[22] = Cmax in Sprague-Dawley rat plasma at 10 mg/kg, po administered as single dose by LC-MS/MS analysis; assay type: ADME, organism-based; design: dose 10 mg/kg, route oral; in short: as §3
[23] = Drug uptake in Sprague-Dawley rat brain at 10 mg/kg, po after 60 mins post dose administered as single dose by LC-MS/MS analysis; assay type: ADME, organism-based; conditions: read-out: Drug uptake
In short: (§4)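 Rats given a single oral dose of 10 mg/kg. Brain concentrations were measured at 30, 60 and 90 min postdose, and brain AUC0–inf was determined. Values are the mean of three rats. Lower limit of quantification was 1 ng/mL.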

[24] = target: T1, Metabotropic glutamate receptor 4; assay: Positive allosteric modulation of recombinant human mGlu4 receptor expressed in HEK293 cells co-expressing chimeric Gi/Gq assessed as increase in EC20 glutamate-induced calcium flux at 15 uM preincubated for 10 mins followed by glutamate addition measured for 3 mins by Fluo4-AM dye based fluorescence assay relative to control; assay type: functional, cell-based
[25] = Drug uptake in Sprague-Dawley rat brain at 10 mg/kg, po after 90 mins post dose administered as single dose by LC-MS/MS analysis; assay type: ADME, organism-based; conditions: read-out: Drug uptake; in short: as §4
[26] = Ratio of drug level in Sprague-Dawley rat brain to plasma at 25 mg/kg, po administered as single dose by LC-MS/MS analysis; assay type: ADME, organism-based; conditions: read-out: BPR
In short: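 Sprague−Dawley rats dosed orally at 25 mg/kg in water; plasma and brain concentrations followed over time to derive brain/plasma ratio.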

[27] = Cmax in Sprague-Dawley rat at 1 mg/kg, iv administered as single dose by LC-MS/MS analysis; assay type: ADME, organism-based; design: dose 1 mg/kg, route intravenous; conditions: in vivo
Brain = assay: AUC (0 to infinity) in Sprague-Dawley rat brain at 10 mg/kg, po administered as single dose by LC-MS/MS analysis; assay type: ADME, organism-based; design: dose 10 mg/kg, time infinity, route oral; conditions: in vivo; in short: as §4
[28] = AUC (0 to infinity) in Sprague-Dawley rat at 1 mg/kg, iv administered as single dose by LC-MS/MS analysis; assay type: ADME, organism-based; design: dose 1 mg/kg, route intravenous, time infinity; conditions: in vivo
[29] = target: T1, Metabotropic glutamate receptor 4; assay: Positive allosteric modulation of recombinant human mGlu4 receptor expressed in HEK293 cells co-expressing chimeric G protein assessed as increase in glutamate-induced calcium flux after 10 mins by Fluo4-AM dye based fluorescence assay; assay type: functional, cell-based
Rattus norvegicus [30] = species: Rattus norvegicus; assay: Activity at AMPA glutamate receptor in rat cerebral cortex at 10 uM; in short: as §1
[31] = target: T1, Metabotropic glutamate receptor 4; assay: Positive allosteric modulation of recombinant human mGlu4 receptor expressed in HEK293 cells co-expressing chimeric Gi/Gq protein assessed as fold shift of glutamate potency at 3 uM after 10 mins by Fluo4-AM dye based fluorescence assay relative to control
Rattus norvegicus [32] = species: Rattus norvegicus; assay: Activity at NMDA glutamate receptor in rat cerebral cortex at 10 uM; in short: as §1

Structure (SMILES): N[C@@H](Cc1ccc(O)c(O)c1)C(=O)O [LEVODOPA]
- Activity (Rattus norvegicus [1]): Non-Toxic
- Activity (Rattus norvegicus [2]): Toxic
- Activity (Rattus norvegicus [3]): Dose-dependent effect

Structure (SMILES): O/N=c1\cc(-c2cc3sccc3cn2)oc2ccc(CCCN3CCOCC3)cc12 [FOLIGLURAX]
- Tmax [4]: 1.17 h
- Selectivity ratio (Homo sapiens [5]): 110
- Activity (Rattus norvegicus [6]): inactive
- Selectivity ratio (Homo sapiens [7]): 50
- Selectivity ratio (Homo sapiens [8]): 15
- Kp at 1 h [9]: 8.4
- concentration at 0.5 h [10]: 458 ng/g
- clearance [11]: 104 mL/min/kg
- Activity [12]: Not Active
- Activity [13]: Not Active
- Vd [14]: 8.02 L/kg
- half-life [15]: 0.9 h
- pEC50 [16]: 7.10
- Activity [17]: Not Active
- AUC(0-inf) [18]: 432 ng·h/mL
- Emax [19]: 70%
- Kp [20]: 6.6
- pEC50 [21]: 7.33
- Cmax [22]: 94 ng/mL
- concentration at 1 h [23]: 785 ng/g
- Emax [24]: 32%
- concentration at 1.5 h [25]: 818 ng/g
- Kp [26]: ≤ 13.5
- Cmax [27]: 325 ng/mL
- AUC (Brain): 2713 ng·h/g
- AUC(0-inf) [28]: 163 ng·h/mL
- pEC50 [29]: 7.10
- Activity (Rattus norvegicus [30]): inactive
- fold change (FC) [31]: 10
- Activity (Rattus norvegicus [32]): inactive
